Assay results from the RNAGym collection of RNA variant scans (doi:10.1126/science.aae0568).
Fewer inactive variants are shown than the library holds.

B1: tRNA (parent)
chain: GUUCCGUUGGCGUAAUGGUAACGCGUCUCCCUCCUAAGGAGAAGACUGCGGGUUCGAGUCCCGUACGGAACG

Variants of: B1
Experiment: yeast fitness relative to wild type (ratio to wild type); higher = fitter; tRNA-Arg(CCU), competitive growth, 37 C, YPD
Procedure, shortened: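 Start and end populations of a pooled competition were compared by 100-nucleotide paired-end sequencing of gene amplicons. The Saccharomyces cerevisiae strains carried tRNA-Arg(CCU) gene variants at the native genomic locus, synthesised with a 3% per-site mutation rate at 69 sites, and competed in YPD at 37°C for 24 hours in six parallel replicates. Darwinian fitness relative to wild type was based on the change in genotype frequencies. Genotypes required ≥ 100 starting reads, and estimates < 0.5 were set to 0.5.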

| Variant | yeast fitness |
| --- | --- |
| GUUCCGUUGGCGUAAUGGUAAUGCGACUCCCUCCUAAGGAGAAGACCGCGGGUUCGAGUCCAGUACGGAACG [C22U U26A U47C C62A] | ≤ 0.5 |
| GUUCCGUUGGCGUAAUGGUAAUGCGUCUCCCUCCUAACGAGAAGACUGCGGGUUCGAGUCCCGUUUGGAACG [C22U G38C A65U C66U] | 0.547 |
| GUUCCGUUGGCGUAAUGGUAAUGCCUCCCCCUCCUGAGGAGAAGACUGCGAGUUCGAGUCCCGUACAGAACG [C22U G25C U28C A36G G51A G67A] | ≤ 0.5 |
| GUUCCGUUGGCGUAAUGGUAAUGCGUCUCCCUCCUAAGGAGAAGACUGGGGGUUCGAGUCCCGUACGGAACG [C22U C49G] | 0.87 |
| GUUCCGUUGGCGUAAUGGUAAUGCAUCUCCAUCCUAAGGAGAAGACUGCGGGUUCGAGUCCCGUACGGAACG [C22U G25A C31A] | 0.728 |
| GUUCCGUUGGCGUAAUGGUAAUACGUCUCCCUCCUAAGGAGAAGACUGCGGGUUCAAGUCCCGUACGGAACG [C22U G23A G56A] | ≤ 0.5 |
| GUUCCGUUGGCGUAAUGGUAAUGCGUCUCCCUCAUAAGGAGAAGACUGCGGGUUCGAGUCCCGUACGGAACG [C22U C34A] | 0.641 |
| GUUCCGUUGGCGUAAUGGUAAUGCGUCUCCCUCUUAAGGAGAAGACUGCGGGUUCGAGUCCCGUACGGAACG [C22U C34U] | 0.665 |
| GUUCCGUUGGCGUAAUGGUAAUGCGUCUCCCUCGUUAGGAGAAGACUGCGGGUUCGAGUCCCGUACGGAACG [C22U C34G A36U] | 0.519 |
| GUUCCGUUGGCGUAAUGGUAAUGCCUCUCCCUCCUAAGGAGAAGACUGCGGGUUCGAGUCCCGUACGGAACG [C22U G25C] | 0.697 |
| GUUCCGUUGGCGUAAUGGUAAUGCAUCUCCCUCCUAAGGAGAAGACUGCGGGUUCGAGUCCCGUACGGAACG [C22U G25A] | 0.849 |
| GUUCCGUUGGCGUAAUGGUAAUGCCUCUCCCUACUAAGGAGAAGACUGCGGGUUCGAGUCCCGUACGGAACG [C22U G25C C33A] | 0.552 |
| GUUCCGUUGGCGUAAUGGUAAUGCGUCUCCCUUCUAAGGAGAAGACUGCGGGUUCGAGUCCCGUACGGAACG [C22U C33U] | 0.717 |
| GUUCCGUUGGCGUAAUGGUAAUGCGUCUCCCUCCUAAGGAGAAGACUGUGGGUUCGAGUCCCGAACGGAACG [C22U C49U U64A] | 0.53 |
| GUUCCGUUGGCGUAAUGGUAAUGCGUCUCCCUCCUAAGGAGAAGACUGCGGGUUUGAGUCCCGUGCGGAACG [C22U C55U A65G] | ≤ 0.5 |
| GUUCCGUUGGCGUAAUGGUAAUGCGUCUCCCUCCUAAGGAGAAGACUGCGGGUUUGAGUCCCGUACGGAACG [C22U C55U] | 0.686 |
| GUUCCGUUGGCGUAAUGGUAAUGCGUCUCCCUCCUAAGGAGAAGACUGCGGGUUGGAGUCCCGUACGGAACG [C22U C55G] | 0.578 |
| GUUCCGUUGGCGUAAUGGUAAUGCGACUUCCUCCUAAGGAGAAGACUGCGGGUCCGAGUCCCGUAUGGAACG [C22U U26A C29U U54C C66U] | ≤ 0.5 |
| GUUCCGUUGGCGUAAUGGUAAUGCGUCUCCCUUCUAAGGAGAAGACUGCGGAUUCGAGUCCCGUACGGAACG [C22U C33U G52A] | 0.566 |

| Variant | yeast fitness |
| --- | --- |
| GUUCCGUUGGCGUAAUGGUAAUGCAUCUCCCUCCUAAGGAGAAGACUGCGGGUUCGAGUCCCGUUCGGAACG [C22U G25A A65U] | 0.687 |
| GUUCCGUUGGCGUAAUGGUAAUGCGUCUCCCUCCUAAGCAGAAGACUCCGGGUUCGAGUCCCGUACGGAACG [C22U G39C G48C] | 0.516 |
| GUUCCGUUGGCGUAAUGGUAAUGCCUCCCCCUCCUGAGGAGAAGACUGCGAGUUCGAGUCCCGUACGGAACG [C22U G25C U28C A36G G51A] | ≤ 0.5 |
| GUUCCGUUGGCGUAAUGGUAAUGCGUCACCCUGCUAAGGAGAAGACUGCGGGUUCGAAUCCCGUAUGGAACG [C22U U28A C33G G58A C66U] | ≤ 0.5 |
| GUUCCGUUGGCGUAAUGGUAAUGCGUCUCCCUCCUAAGGAGAAGACUGCGGCUCCGAGUCCCGUACGGAACG [C22U G52C U54C] | ≤ 0.5 |
| GUUCCGUUGGCGUAAUGGUAAUGCGUCCGCCUACUAAGGAGAAGACUGCGGGUUCGAGUCCUAAACGGAACG [C22U U28C C29G C33A C62U G63A U64A] | ≤ 0.5 |
| GUUCCGUUGGCGUAAUGGUAAUGCGUCUCCCUCCUAAGGAGAAGACUGCGGGUUUGAGUCCCGUACCGAACG [C22U C55U G67C] | ≤ 0.5 |
| GUUCCGUUGGCGUAAUGGUAAUGCGUCUCCCUCCUAAGGAGAAAAGUGCGAGUUCGAGUCCCGUAGGGAACG [C22U G44A C46G G51A C66G] | ≤ 0.5 |
| GUUCCGUUGGCGUAAUGGUAAUGCAUCUCCCUCCUAAGGAGAAGACUGCAGGUUCGAGUCCCGUACGGUACG [C22U G25A G50A A69U] | ≤ 0.5 |
| GUUCCGUUGGCGUAAUGGUAAUGCGUCUCCCUCCUAAGGAGAAGACUGCGGGUUCGAGUCCUGUCCGGAACG [C22U C62U A65C] | 0.691 |
| GUUCCGUUGGCGUAAUGGUAAUGCGUCUCCCUCCUAAGGAGAAGACUGCGGGUUCGAGUUCCGUACGGAACG [C22U C60U] | 0.723 |
| GUUCCGUUGGCGUAAUGGUAAUGCGACUCCCUCCUAAGGAGAAGACCGCGGGUUCGAGUCCCGUACGGAACG [C22U U26A U47C] | ≤ 0.5 |
| GUUCCGUUGGCGUAAUGGUAAUACGUCUCCCUCCUAAGGAGAAGACUGCGGGUUCGAGUCCCGUACGGACCG [C22U G23A A70C] | ≤ 0.5 |
| GUUCCGUUGGCGUAAUGGUAAUGCGUCUCCCUCCUAAGGAGAAGAGUGCGGGUUAGAGUCCCGUAAGGAACG [C22U C46G C55A C66A] | 0.564 |
| GUUCCGUUGGCGUAAUGGUAAUGCGUCUCCCUCCUAAGGAGAAGACUGCGCGUUCGAGUCCCGUACGGAACG [C22U G51C] | 0.512 |
| GUUCCGUUGGCGUAAUGGUAAUGCCUCUCCCUCCUAAGGAGAAGACUGCGGGUUCGAGUCCUGUACGGAACG [C22U G25C C62U] | 0.67 |
| GUUCCGUUGGCGUAAUGGUAAUGCGUCUCCCUCCUAAGGAGAAGACUCCGGGUUCGAGUCCCGUACGGAACG [C22U G48C] | 0.863 |
| GUUCCGUUGGCGUAAUGGUAAUGCAUCUCCCACCUCAGGAGAAGACUGCGGGUUCGAGUCCCGUACGGAGCG [C22U G25A U32A A36C A70G] | ≤ 0.5 |
